# From ChEMBL document CHEMBL1955830, “Substituted azaquinazolinones as modulators of GHSr-1a for the treatment of type II diabetes and obesity” (Bioorg Med Chem Lett, 2012)
# Legend:
# [1] = target: Growth hormone secretagogue receptor type 1 (Homo sapiens, UniProt Q92847); test: Displacement of [125I]-Ghrelin from human GHSR membranes overexpressing GSH-R1a by scintillation counting
# Outline: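 Binding affinity (Ki) at GHS-R1a was measured by 125I-ghrelin displacement using commercial human GHS-R1a membranes.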
# [2] = Antagonist activity at mouse GSH-R1a receptor expressed in HEK293 cells assessed as inhibition of ghrelin-induced calcium mobilization after 5 mins by FLIPR assay; assay type: functional, cell-based; details: HEK293, 5 min
# Outline: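 Functional antagonism was measured as IC50 in a FLIPR Ca2+ mobilisation assay.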
# [3] = target: Voltage-gated inwardly rectifying potassium channel KCNH2 (Homo sapiens, UniProt Q12809); test: Inhibition of human Erg by patch clamp assay; details: for pIC50: human
# Voltage-gated inwardly rectifying potassium channel KCNH2, sequence (Q12809 whole entry): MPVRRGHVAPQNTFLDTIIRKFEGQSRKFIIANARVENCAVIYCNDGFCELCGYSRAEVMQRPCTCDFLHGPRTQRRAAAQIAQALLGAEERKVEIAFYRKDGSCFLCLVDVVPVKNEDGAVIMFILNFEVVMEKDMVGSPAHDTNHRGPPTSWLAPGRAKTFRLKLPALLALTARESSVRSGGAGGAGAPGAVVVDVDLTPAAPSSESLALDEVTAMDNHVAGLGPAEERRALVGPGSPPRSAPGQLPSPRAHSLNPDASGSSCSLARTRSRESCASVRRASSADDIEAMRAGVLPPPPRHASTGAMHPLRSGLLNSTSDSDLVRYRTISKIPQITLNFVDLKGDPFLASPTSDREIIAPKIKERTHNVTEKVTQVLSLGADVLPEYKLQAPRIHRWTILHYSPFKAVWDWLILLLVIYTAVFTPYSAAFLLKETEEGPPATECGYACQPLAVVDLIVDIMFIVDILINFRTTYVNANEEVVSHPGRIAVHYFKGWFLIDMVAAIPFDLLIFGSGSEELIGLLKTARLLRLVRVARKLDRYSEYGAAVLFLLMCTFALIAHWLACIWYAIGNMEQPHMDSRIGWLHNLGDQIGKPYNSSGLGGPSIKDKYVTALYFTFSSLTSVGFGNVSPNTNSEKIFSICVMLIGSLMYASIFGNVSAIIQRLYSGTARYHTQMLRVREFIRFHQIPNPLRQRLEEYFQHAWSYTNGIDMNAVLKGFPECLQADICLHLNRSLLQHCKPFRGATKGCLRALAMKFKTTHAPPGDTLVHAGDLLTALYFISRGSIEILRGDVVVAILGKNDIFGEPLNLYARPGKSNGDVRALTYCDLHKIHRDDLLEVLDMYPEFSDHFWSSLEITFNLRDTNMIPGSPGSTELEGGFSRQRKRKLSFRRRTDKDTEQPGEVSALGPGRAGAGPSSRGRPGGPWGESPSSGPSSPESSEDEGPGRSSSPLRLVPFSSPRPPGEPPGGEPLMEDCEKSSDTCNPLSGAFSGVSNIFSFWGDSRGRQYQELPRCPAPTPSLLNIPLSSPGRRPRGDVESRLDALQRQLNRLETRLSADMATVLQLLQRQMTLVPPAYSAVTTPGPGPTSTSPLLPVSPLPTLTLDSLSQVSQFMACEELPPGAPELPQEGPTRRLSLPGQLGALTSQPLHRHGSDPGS
# [4] = AUC in Sprague-Dawley rat at 1 mg/kg, iv; assay type: ADME, organism-based; parameters: dose 1 mg/kg, route intravenous; details: plasma
# Outline: (§1)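 Male Sprague-Dawley rats were dosed with compound formulated in 20% trappsol in water for injection as the vehicle.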
# [5] = Volume of distribution at steady state in Sprague-Dawley rat at 1 mg/kg, iv; assay type: ADME, organism-based; parameters: dose 1 mg/kg, route intravenous; details: in vivo, read-out: Vdss; outline: as §1
# Rattus norvegicus = test: Clearance in Sprague-Dawley rat at 1 mg/kg, iv; assay type: ADME, organism-based; parameters: dose 1 mg/kg, route intravenous; details: in vivo; outline: as §1
# [6] = Oral bioavailability in Sprague-Dawley rat at 1 mg/kg; assay type: ADME, organism-based; details: in vivo, 3 mg/kg, in the assay text read “3 mg/kg” for “1 mg/kg”; outline: as §1
# [7] = AUC in Sprague-Dawley rat at 3 mg/kg, po; assay type: ADME, organism-based; parameters: dose 3 mg/kg, route oral; details: plasma; outline: as §1
# [8] = Half life in Sprague-Dawley rat at 1 mg/kg, iv; assay type: ADME, organism-based; parameters: dose 1 mg/kg, route intravenous; details: in vivo; outline: as §1
# hERG (KCNH2) = hERG (KCNH2) (Homo sapiens, UniProt Q12809); test: in vitro
# hERG (KCNH2), sequence (Q12809 whole entry): as above
# [9] = target: T1, Muscarinic acetylcholine receptor M2 (Homo sapiens) (UniProt P08172); test: Inhibition of muscarinic M2 receptor at 10 uM
# T1 sequence (whole entry): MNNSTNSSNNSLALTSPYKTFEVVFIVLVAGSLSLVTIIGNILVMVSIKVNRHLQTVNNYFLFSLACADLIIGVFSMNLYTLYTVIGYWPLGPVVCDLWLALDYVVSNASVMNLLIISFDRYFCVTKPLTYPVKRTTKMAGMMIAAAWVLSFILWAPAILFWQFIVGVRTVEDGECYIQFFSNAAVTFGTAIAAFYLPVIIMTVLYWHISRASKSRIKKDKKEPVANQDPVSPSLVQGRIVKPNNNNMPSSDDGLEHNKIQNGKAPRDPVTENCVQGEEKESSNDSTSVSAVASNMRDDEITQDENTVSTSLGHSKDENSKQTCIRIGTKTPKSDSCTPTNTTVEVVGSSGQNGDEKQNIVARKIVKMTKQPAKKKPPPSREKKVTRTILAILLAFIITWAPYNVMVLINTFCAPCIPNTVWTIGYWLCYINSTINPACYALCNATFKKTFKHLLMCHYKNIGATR
# [10] = target: T2, Muscarinic acetylcholine receptor M1 (Homo sapiens) (UniProt P11229); test: Inhibition of muscarinic M1 receptor at 10 uM
# T2 sequence (whole entry): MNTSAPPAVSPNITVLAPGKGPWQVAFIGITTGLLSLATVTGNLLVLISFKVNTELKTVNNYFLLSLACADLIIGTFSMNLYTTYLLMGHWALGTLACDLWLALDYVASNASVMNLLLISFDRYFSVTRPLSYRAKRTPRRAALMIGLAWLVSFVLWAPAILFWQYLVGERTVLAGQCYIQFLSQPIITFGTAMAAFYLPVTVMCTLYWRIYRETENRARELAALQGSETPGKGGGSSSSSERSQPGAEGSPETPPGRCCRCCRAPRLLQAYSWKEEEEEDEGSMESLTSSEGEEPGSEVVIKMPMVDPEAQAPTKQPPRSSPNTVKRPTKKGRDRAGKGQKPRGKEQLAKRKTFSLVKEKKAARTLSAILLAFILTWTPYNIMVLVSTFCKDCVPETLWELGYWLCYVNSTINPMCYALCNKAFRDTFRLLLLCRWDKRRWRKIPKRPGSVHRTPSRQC
# [11] = target: 5-hydroxytryptamine receptor 2B (Homo sapiens) (UniProt P41595); test: Inhibition of 5-HT2B at 10 uM
# 5-hydroxytryptamine receptor 2B (Homo sapiens), sequence (P41595 whole entry): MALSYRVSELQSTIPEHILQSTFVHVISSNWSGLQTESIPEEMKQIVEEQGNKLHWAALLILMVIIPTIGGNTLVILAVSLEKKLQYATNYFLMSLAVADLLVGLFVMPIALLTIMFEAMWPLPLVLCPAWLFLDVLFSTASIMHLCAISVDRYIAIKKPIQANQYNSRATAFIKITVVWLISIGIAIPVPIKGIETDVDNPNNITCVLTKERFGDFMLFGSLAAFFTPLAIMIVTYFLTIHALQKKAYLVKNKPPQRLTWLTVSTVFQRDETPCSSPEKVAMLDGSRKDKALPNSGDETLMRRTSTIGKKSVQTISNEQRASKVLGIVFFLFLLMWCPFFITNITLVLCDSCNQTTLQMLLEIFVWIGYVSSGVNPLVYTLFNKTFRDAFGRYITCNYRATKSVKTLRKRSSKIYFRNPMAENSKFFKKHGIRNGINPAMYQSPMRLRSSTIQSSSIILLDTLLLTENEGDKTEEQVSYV
# Growth hormone secretagogue receptor type 1, sequence (Q92847 whole entry): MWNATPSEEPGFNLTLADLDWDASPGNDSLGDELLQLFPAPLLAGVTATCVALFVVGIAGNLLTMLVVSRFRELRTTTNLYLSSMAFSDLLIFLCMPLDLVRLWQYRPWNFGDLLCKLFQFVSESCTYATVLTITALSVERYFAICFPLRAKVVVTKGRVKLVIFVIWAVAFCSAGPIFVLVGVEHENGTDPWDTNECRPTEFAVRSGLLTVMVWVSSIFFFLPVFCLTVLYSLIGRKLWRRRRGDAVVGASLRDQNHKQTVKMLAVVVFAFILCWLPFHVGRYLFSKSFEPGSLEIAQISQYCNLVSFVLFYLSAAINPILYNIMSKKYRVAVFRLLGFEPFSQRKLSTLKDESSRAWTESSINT
Compound,Ki [1] [nM],IC50 [2] [nM],also measured
Cc1nc2cnc(Oc3ccc(F)c4cccnc34)cc2c(=O)n1C[C@H]1CCCN(C(C)C)C1,6.6,1440,IC50 [3]: 9400 nM
Cc1nc2cnc(Oc3ccc4c(c3)OCO4)cc2c(=O)n1C[C@H]1CCCN(C(C)C)C1,0.3,86.5,–
Cc1nc2cnc(Oc3cccc4cccnc34)cc2c(=O)n1C[C@H]1CCCN(C(C)C)C1,–,–,IC50 [3]: 25100 nM; pIC50 [3]: 4.6
Cc1nc2ncc(Oc3ccc(F)c4cccnc34)nc2c(=O)n1C[C@H]1CCCN(C(C)C)C1,1.9,142,IC50 [3]: > 33000 nM
Cc1nc2ccc(Oc3ccc4ncsc4c3)nc2c(=O)n1C[C@H]1CCCN(C(C)C)C1,0.01,2.7,–
Cc1nc2ncc(Oc3ccc4c(c3)ncn4C)nc2c(=O)n1C[C@H]1CCCN(C(C)C)C1,5,51.8,–
Cc1nc2ccc(Oc3ccc(Cl)cc3F)nc2c(=O)n1C[C@H]1CCCN(C(C)C)C1,0.2,2,AUC [4]: 695 ng·h/mL; Vd [5]: 6.64 L/kg; clearance (Rattus norvegicus): 24 mL/min/kg; bioavailability [6]: 35%; AUC [7]: 736 ng·h/mL; half-life [8]: 4.71 h
Cc1nc2ccc(Oc3ccc(-c4ccccc4)cc3)nc2c(=O)n1C[C@H]1CCCN(C(C)C)C1,0.4,37.7,–
Cc1nc2ccc(Oc3ccc(F)cc3)nc2c(=O)n1C[C@H]1CCCN(C(C)C)C1,2,185,AUC [4]: 523 ng·h/mL; Vd [5]: 11.9 L/kg; clearance (Rattus norvegicus): 32 mL/min/kg; bioavailability [6]: 60%; AUC [7]: 941 ng·h/mL; half-life [8]: 7.16 h
COc1ccc2cccc(Oc3ccc4nc(C)n(C[C@H]5CCCN(C(C)C)C5)c(=O)c4n3)c2n1,3.1,118,–
Cc1nc2ncc(Oc3ccc(Br)cc3F)nc2c(=O)n1C[C@H]1CCCN(C(C)C)C1,0.05,1.17,–
Cc1nc2cnc(Oc3ccc(Cl)cc3F)cc2c(=O)n1C[C@H]1CCCN(C(C)C)C1,0.2,146,selectivity ratio (hERG (KCNH2)): 10; IC50 [3]: 130 nM; pIC50 [3]: 6.89
Cc1nc2ncc(Oc3ccc(-c4ccccc4)cc3)cc2c(=O)n1C[C@H]1CCCN(C(C)C)C1,1.7,131,–
Cc1nc2ccc(Oc3ccc(F)cc3)cc2c(=O)n1C[C@H]1CCCN(C(C)C)C1,1,141,inhibition [9]: > 50%; inhibition [10]: > 50%; inhibition [11]: > 50%
Cc1nc2ncc(Oc3ccc(F)cc3)nc2c(=O)n1C[C@H]1CCCN(C(C)C)C1,3.1,587,AUC [4]: 1170 ng·h/mL; Vd [5]: 2.87 L/kg; clearance (Rattus norvegicus): 13 mL/min/kg; bioavailability [6]: 33%; AUC [7]: 1170 ng·h/mL; half-life [8]: 3.01 h
Cc1nc2ncc(Oc3ccc(Br)cc3F)cc2c(=O)n1C[C@H]1CCCN(C(C)C)C1,0.16,26,IC50 [3]: 1300 nM
Cc1nc2ccc(Oc3ccc4c(c3)OCO4)nc2c(=O)n1C[C@H]1CCCN(C(C)C)C1,0.9,19.2,–
Cc1nc2ncc(Oc3ccc(-c4ccccc4)cc3)nc2c(=O)n1C[C@H]1CCCN(C(C)C)C1,0.27,80,–
Cc1nc2cnc(Oc3ccc4ncsc4c3)cc2c(=O)n1C[C@H]1CCCN(C(C)C)C1,0.1,29.2,IC50 [3]: 2400 nM; pIC50 [3]: 5.62
Cc1nc2ncc(Oc3ccc(Cl)cc3F)nc2c(=O)n1C[C@H]1CCCN(C(C)C)C1,0.6,102,–
Nc1nc(N)c(-c2ccc(NC(=O)C3CC3)cc2)c(COCc2ccccc2)n1,–,188,–
Cc1nc2cnc(Oc3ccc(F)cc3)cc2c(=O)n1C[C@H]1CCCN(C(C)C)C1,3.4,399,–
COc1ccc(Cn2c(CCc3c[nH]c4ccccc34)nnc2[C@@H](Cc2c[nH]c3ccccc23)NC(=O)[C@@H]2CCCN2)c(OC)c1,–,5.6,–
Cc1nc2ccc(Oc3ccc(F)c4cccnc34)nc2c(=O)n1C[C@H]1CCCN(C(C)C)C1,2.6,131,IC50 [3]: 130 nM
Cc1nc2ncc(Oc3ccc(F)cc3)cc2c(=O)n1C[C@H]1CCCN(C(C)C)C1,6.7,357,–
Cc1nc2ncc(Oc3ccc4c(c3)OCO4)nc2c(=O)n1C[C@H]1CCCN(C(C)C)C1,1.5,16.5,–
Cc1nc2ccc(Oc3ccc(Br)cc3F)nc2c(=O)n1C[C@H]1CCCN(C(C)C)C1,0.01,2.3,–
Cc1nc2ncc(Oc3ccc4ncsc4c3)nc2c(=O)n1C[C@H]1CCCN(C(C)C)C1,0.26,5.7,–
Cc1nc2cnc(Oc3ccc4c(c3)ncn4C)cc2c(=O)n1C[C@H]1CCCN(C(C)C)C1,0.5,137,–
